# Source: ChEMBL document CHEMBL1938274, “Discovery of potent and specific CXCR3 antagonists” (Bioorg Med Chem Lett, 2012)
# pIC50: −log10 of the molar value.
# Legend:
# Cytochrome P450 3A4 = Cytochrome P450 3A4 (Homo sapiens, UniProt P08684); experiment: Time dependent inhibition of CYP3A4; format: ADME
# [1] = molecular target: T1, C-X-C chemokine receptor type 3 (Homo sapiens, UniProt P49682); experiment: Displacement of [125I]-IP-10 from CXCR3 in presence of 100% human serum
# T1 sequence (P49682 whole entry): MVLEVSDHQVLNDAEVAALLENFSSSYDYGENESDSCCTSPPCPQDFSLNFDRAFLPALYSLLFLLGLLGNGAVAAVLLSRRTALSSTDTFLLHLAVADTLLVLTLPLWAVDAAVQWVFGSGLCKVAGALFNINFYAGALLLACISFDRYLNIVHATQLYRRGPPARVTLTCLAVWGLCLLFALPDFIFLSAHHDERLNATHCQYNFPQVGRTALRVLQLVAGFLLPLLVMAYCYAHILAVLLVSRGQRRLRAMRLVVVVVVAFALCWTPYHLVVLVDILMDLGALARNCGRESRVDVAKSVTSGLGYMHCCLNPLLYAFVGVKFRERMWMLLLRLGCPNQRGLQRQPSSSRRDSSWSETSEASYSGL
# PBL [2] = experiment: Toxicity in human PBL assessed as chromosomal aberrations at 7.81 to 1000 ug/mL; format: cell-based
# Method in brief: (§1)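 Cultured human peripheral blood lymphocytes exposed at 7.81–1000 μg/mL, with and without S9 metabolic activation; chromosomal aberrations scored.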
# [3] = molecular target: T1, C-X-C chemokine receptor type 3; experiment: Displacement of [125I]-IP-10 from CXCR3
# PBL [4] = experiment: Toxicity in human PBL assessed as chromosomal aberrations at 7.81 to 1000 ug/mL in the presence of S9; format: cell-based; method in brief: as §1
# [5] = Permeability of the compound at pH 5 to 7.4 by PAMPA; format: ADME; settings: read-out: permeability
# Method in brief: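 PAMPA permeability measured across pH 5 to 7.4.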
# Blood [6] = experiment: Drug level in C57BL/6 mouse blood at 1 mg/kg, sc after 1 hr; format: ADME, organism-based; parameters: dose 1 mg/kg, route subcutaneous; settings: in vivo
# Method in brief: (§2)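 C57BL/6 mice given bleomycin intra-tracheally and dosed subcutaneously by osmotic mini-pump for 6 days; plasma collected to measure drug level, reported 1 h post dose.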
# [7] = molecular target: T2, C-X-C chemokine receptor type 3 (Mus musculus, UniProt O88410); experiment: Receptor occupancy of CXCR3 in mouse whole blood assessed as inhibition of ITAC binding by fluorescence quenching based FACS analysis
# T2 sequence (O88410 whole entry): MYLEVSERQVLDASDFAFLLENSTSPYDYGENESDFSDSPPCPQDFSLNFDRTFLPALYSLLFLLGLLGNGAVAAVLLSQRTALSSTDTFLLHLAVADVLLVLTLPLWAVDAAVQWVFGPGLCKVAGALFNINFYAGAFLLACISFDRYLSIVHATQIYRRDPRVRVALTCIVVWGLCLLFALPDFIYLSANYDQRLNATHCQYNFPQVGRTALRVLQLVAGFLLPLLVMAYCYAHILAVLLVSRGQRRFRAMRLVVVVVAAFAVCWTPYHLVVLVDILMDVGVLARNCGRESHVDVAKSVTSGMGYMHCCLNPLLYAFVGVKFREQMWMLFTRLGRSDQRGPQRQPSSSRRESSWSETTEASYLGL
# Blood [8] = experiment: Drug level in C57BL/6 mouse blood at 10 mg/kg, sc after 1 hr; format: ADME, organism-based; parameters: dose 10 mg/kg, route subcutaneous; settings: in vivo; method in brief: as §2
# Sequence of Cytochrome P450 3A4 (P08684 whole entry): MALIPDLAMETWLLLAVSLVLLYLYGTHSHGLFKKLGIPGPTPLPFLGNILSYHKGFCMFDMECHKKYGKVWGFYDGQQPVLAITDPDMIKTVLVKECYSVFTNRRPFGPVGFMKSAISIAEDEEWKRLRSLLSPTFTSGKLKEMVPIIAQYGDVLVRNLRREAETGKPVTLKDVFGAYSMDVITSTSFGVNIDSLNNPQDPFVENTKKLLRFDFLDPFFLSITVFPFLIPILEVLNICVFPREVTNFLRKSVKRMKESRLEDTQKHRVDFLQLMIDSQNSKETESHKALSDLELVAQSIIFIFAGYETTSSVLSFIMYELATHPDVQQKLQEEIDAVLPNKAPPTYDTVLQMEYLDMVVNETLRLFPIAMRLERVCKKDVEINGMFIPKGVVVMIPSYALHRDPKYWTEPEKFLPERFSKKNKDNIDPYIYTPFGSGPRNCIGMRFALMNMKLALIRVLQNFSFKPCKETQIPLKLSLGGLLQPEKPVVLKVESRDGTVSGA
Structure (SMILES),pIC50 [1],pIC50 [3],Activity (PBL [2]),Activity (PBL [4]),other results
CCOc1ccc(-c2c([C@@H](C)N(CCS(=O)(=O)CC)C(=O)Cc3ccc(F)c(C(F)(F)F)c3)nc3ncccn23)cc1,–,–,–,–,TDI (Cytochrome P450 3A4): Not Active
CCS(=O)(=O)CCN(C(=O)Cc1ccc(C(F)(F)F)c(F)c1)[C@H](C)c1nc2ncccc2c(=O)n1-c1ccc(C#N)cc1,–,–,Toxic,Toxic,–
C[C@H](c1nc2ncccc2c(=O)n1-c1ccc(O)cc1)N(Cc1cccnc1)C(=O)Cc1ccc(OC(F)(F)F)cc1,8.39,6.09,–,–,–
CCS(=O)(=O)CCN(C(=O)Cc1ccc(F)c(C(F)(F)F)c1)[C@H](C)c1nc2ccccn2c(=O)c1-c1ccc(O)cc1,–,–,–,–,TDI (Cytochrome P450 3A4): Active
CCOc1ccc(-n2c([C@@H](C)N(Cc3cccnc3)C(=O)Cc3ccc(OC(F)(F)F)cc3)nc3ncccc3c2=O)cc1,–,–,–,–,Drug uptake (Blood [6]): 0.16 µM; pIC50 [7]: 5.72; Drug uptake (Blood [8]): 2.3 mg/kg
CCS(=O)(=O)CCN(C(=O)Cc1ccc(F)c(C(F)(F)F)c1)[C@H](C)c1nc2ncccn2c1-c1ccc(O)cc1,–,–,–,–,TDI (Cytochrome P450 3A4): Active
C[C@H](c1nc2ncccc2c(=O)n1-c1ccc(C#N)cc1)N(CC1CCS(=O)(=O)CC1)C(=O)Cc1ccc(C(F)(F)F)c(F)c1,7.82,8.15,Toxic,Toxic,–
CCS(=O)(=O)CCN(C(=O)Cc1ccc(F)c(C(F)(F)F)c1)[C@H](C)c1nc2ncccc2c(=O)n1-c1ccc(Cl)cc1,7.66,8.22,Non-toxic,Non-toxic,–

# Second part, led by results:
pIC50 [1],pIC50 [3],Structure (SMILES),Activity (PBL [2]),Activity (PBL [4]),other results
7.68,8.15,CCS(=O)(=O)CCN(C(=O)Cc1ccc(C(F)(F)F)c(F)c1)[C@H](C)c1nc2ncccc2c(=O)n1-c1ccc(Cl)cc1,Non-toxic,Non-toxic,–
7.30,7.38,CCS(=O)(=O)CCN(C(=O)Cc1ccc(F)c(C(F)(F)F)c1)[C@H](C)c1nc2ncccc2c(=O)n1-c1ccc(F)cc1,Non-toxic,Non-toxic,–
7.24,7.33,CCS(=O)(=O)CCN(C(=O)Cc1ccc(C(F)(F)F)c(F)c1)[C@H](C)c1nc2ncccc2c(=O)n1-c1ccc(F)cc1,Non-toxic,Non-toxic,Papp [5]: 0.8 ×10⁻⁶ cm/s
